Reference: ChEMBL document CHEMBL3232922, “Discovery and SAR of 6-alkyl-2,4-diaminopyrimidines as histamine H₄ receptor antagonists” (J Med Chem, 2014)
The source made the active and inactive calls. The calls are words filed in the database; no cut-off is given here.

How the values were obtained:
[1] = Half life in mouse brain at 5 mg/kg, po administered as single dose by LC-MS/MS analysis; format: ADME, organism-based; set-up: dose 5 mg/kg, route oral
In short: (§1)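 Mice received one oral dose of 5 mg/kg. Brain, liver and kidneys were surgically removed from three mice per time point for up to 96 h after dosing. Tissue drug levels were measured by LC–MS/MS with a lower limit of quantitation of 1 ng/g. Tmax and t1/2 are reported as means.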

[2] = Half life in Balb/c mouse at 2 mg/kg, iv; format: ADME, organism-based; set-up: dose 2 mg/kg, route intravenous; conditions: in vivo
[3] = AUC in Sprague-Dawley rat at 50 mg/kg, po; format: ADME, organism-based; set-up: dose 50 mg/kg, route oral; conditions: plasma
[4] = target: Cytochrome P450 2D6 (Homo sapiens, UniProt P10635); assay: Inhibition of CYP2D6 (unknown origin) at 50 to 100 uM; format: ADME
[5] = Half life in rat at 2 mg/kg, iv; format: ADME, organism-based; set-up: dose 2 mg/kg, route intravenous; conditions: in vivo
[6] = Tmax in Balb/c mouse at 5 mg/kg, po; format: ADME, organism-based; set-up: dose 5 mg/kg, route oral; conditions: in vivo
[7] = Half life in human liver microsomes; format: ADME
[8] = target: T1, Histamine H4 receptor (Mus musculus, UniProt Q91ZY2); assay: Antagonist activity at mouse histamine H4 receptor expressed in SK-N-MC cells assessed as reduction of histamine-induced inhibition of cAMP-mediated beta-galactosidase reporter gene activity treated 10 mins prior to histamine challenge by microplate reader analysis; format: functional, cell-based; conditions: read-out: pA2 (converted)
T1 sequence (Q91ZY2 whole entry): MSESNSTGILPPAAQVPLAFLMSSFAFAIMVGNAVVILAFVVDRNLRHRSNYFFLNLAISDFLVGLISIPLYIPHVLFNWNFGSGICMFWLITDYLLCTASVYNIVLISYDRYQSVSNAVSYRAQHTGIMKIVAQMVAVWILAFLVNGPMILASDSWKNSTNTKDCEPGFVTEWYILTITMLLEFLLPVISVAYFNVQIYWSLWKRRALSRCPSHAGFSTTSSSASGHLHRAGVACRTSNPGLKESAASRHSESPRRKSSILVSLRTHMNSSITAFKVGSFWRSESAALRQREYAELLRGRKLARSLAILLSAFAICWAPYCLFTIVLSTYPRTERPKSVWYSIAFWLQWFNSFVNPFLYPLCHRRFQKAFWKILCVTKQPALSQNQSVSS

[9] = Half life in beagle dog at 2 mg/kg, iv; format: ADME, organism-based, Canis lupus familiaris; set-up: dose 2 mg/kg, route intravenous; conditions: in vivo
[10] = Clearance in Sprague-Dawley rat at 2 mg/kg, iv; format: ADME, organism-based; set-up: dose 2 mg/kg, route intravenous; conditions: Sprague-Dawley, in vivo
[11] = AUC in Sprague-Dawley rat at 500 mg/kg, po; format: ADME, organism-based; set-up: dose 500 mg/kg, route oral; conditions: plasma
[12] = target: T1, Histamine H4 receptor; assay: Displacement of [3H]histamine from mouse histamine H4 receptor expressed in SK-N-MC cells after 45 mins by competition binding analysis; format: cell-based
In short: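 Transfected cells expressing the H4 receptor, competition against [3H]histamine. Ki is the geometric mean of at least three independent determinations (each in triplicate), calculated by the Cheng–Prusoff equation.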

[13] = Binding affinity to dog histamine H4 receptor; set-up: species or system Canis lupus familiaris
[14] = Initial plasma concentration in Sprague-Dawley rat at 2 mg/kg, iv; format: ADME, organism-based; set-up: dose 2 mg/kg, route intravenous
[15] = Oral bioavailability in rat at 10 mg/kg; format: ADME, organism-based; conditions: in vivo
[16] = Fraction unbound in human plasma; format: ADME, cell-free
[17] = Half life in dog liver microsomes; format: ADME, Canis lupus familiaris
[18] = target: T2, Histamine H4 receptor (Cavia porcellus, UniProt Q91ZY3); assay: Binding affinity to guinea pig histamine H4 receptor
T2 sequence (Q91ZY3 whole entry): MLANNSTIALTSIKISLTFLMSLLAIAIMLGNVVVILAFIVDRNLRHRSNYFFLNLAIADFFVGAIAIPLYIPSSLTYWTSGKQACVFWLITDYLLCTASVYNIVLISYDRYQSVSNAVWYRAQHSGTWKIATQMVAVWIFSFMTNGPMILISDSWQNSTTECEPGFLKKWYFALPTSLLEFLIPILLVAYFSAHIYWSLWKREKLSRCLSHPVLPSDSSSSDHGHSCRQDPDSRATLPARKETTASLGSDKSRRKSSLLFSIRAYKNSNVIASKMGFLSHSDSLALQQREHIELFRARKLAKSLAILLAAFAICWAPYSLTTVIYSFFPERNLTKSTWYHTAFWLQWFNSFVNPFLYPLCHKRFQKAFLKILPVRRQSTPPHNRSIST

[19] = Half life in mouse kidney at 5 mg/kg, po administered as single dose by LC-MS/MS analysis; format: ADME, organism-based; set-up: dose 5 mg/kg, route oral; in short: as §1
[20] = Antagonist activity at monkey histamine H4 receptor; set-up: species or system Macaca mulatta
[21] = target: T3, Histamine H4 receptor (Homo sapiens, UniProt Q9H3N8); assay: Displacement of [3H]histamine from human recombinant histamine H4 receptor expressed in SK-N-MC cells after 45 mins by competition binding analysis; format: cell-based
[22] = Volume of distribution at steady state in Sprague-Dawley rat at 2 mg/kg, iv; format: ADME, organism-based; set-up: dose 2 mg/kg, route intravenous; conditions: Sprague-Dawley, in vivo, read-out: Vdss
[23] = AUC in Balb/c mouse at 2 mg/kg, iv; format: ADME, organism-based; set-up: dose 2 mg/kg, route intravenous; conditions: plasma
[24] = target: T4, Voltage-gated inwardly rectifying potassium channel KCNH2 (Homo sapiens, UniProt Q12809); assay: Inhibition of human ERG channel up to 30 uM by astemizole binding assay
[25] = Half life in monkey liver microsomes; format: ADME, Macaca mulatta; conditions: rhesus monkey
[26] = system: Mus musculus; assay: Antiinflammatory activity in po dosed Balb/c mouse assessed as inhibition of LPS-induced TNF-alpha release at plasma concentration of 5.7 nM administered 30 mins prior to LPS challenge measured after 2 hrs by ELISA; format: functional, organism-based
[27] = Ratio of drug level in liver to plasma in mouse at 5 mg/kg, po administered as single dose […] by LC-MS/MS analysis; format: ADME, organism-based; set-up: dose 5 mg/kg, route oral
[28] = target: T3, Histamine H4 receptor; assay: Antagonist activity at human histamine H4 receptor expressed in SK-N-MC cells assessed as reduction of histamine-induced inhibition of cAMP-mediated beta-galactosidase reporter gene activity treated 10 mins prior to histamine challenge by microplate reader analysis; format: functional, cell-based; conditions: read-out: pA2 (converted)
[29] = Oral bioavailability in Balb/c mouse at 20 mg/kg; format: ADME, organism-based; conditions: in vivo
[30] = Ratio of drug level in brain to plasma in mouse at 5 mg/kg, po administered as single dose […] by LC-MS/MS analysis; format: ADME, organism-based; set-up: dose 5 mg/kg, route oral; conditions: brain and plasma
[31] = target: T4, Voltage-gated inwardly rectifying potassium channel KCNH2; assay: Inhibition of human ERG channel transfected in HEK293 cells assessed as reduction in delayed rectifier current by patch clamp assay; format: cell-based
In short: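 The delayed rectifier current (IKr) was recorded in hERG-transfected HEK293 cells with the compound at 3 μM.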

[32] = Tmax in mouse kidney at 5 mg/kg, po administered as single dose by LC-MS/MS analysis; format: ADME, organism-based; set-up: dose 5 mg/kg, route oral; in short: as §1
[33] = Half life in Sprague-Dawley rat at 50 mg/kg, po; format: ADME, organism-based; set-up: dose 50 mg/kg, route oral; conditions: in vivo
[34] = Half life in beagle dog at 10 mg/kg, po; format: ADME, organism-based, Canis lupus familiaris; set-up: dose 10 mg/kg, route oral; conditions: in vivo
[35] = Cmax in Balb/c mouse at 20 mg/kg, po; format: ADME, organism-based; set-up: dose 20 mg/kg, route oral; conditions: in vivo
[36] = Permeability from basolateral to apical side in human Caco cells; format: ADME, cell-based; conditions: Caco-2, read-out: permeability
[37] = Oral bioavailability in Sprague-Dawley rat at 500 mg/kg; format: ADME, organism-based; conditions: in vivo
[38] = Tmax in Sprague-Dawley rat at 500 mg/kg, po; format: ADME, organism-based; set-up: dose 500 mg/kg, route oral; conditions: in vivo
[39] = AUC in beagle dog at 2 mg/kg, iv; format: ADME, organism-based, Canis lupus familiaris, Plasma; set-up: dose 2 mg/kg, route intravenous; conditions: beagle, plasma
[40] = Initial plasma concentration in Balb/c mouse at 2 mg/kg, iv; format: ADME, organism-based; set-up: dose 2 mg/kg, route intravenous

T3 sequence (Q9H3N8 whole entry): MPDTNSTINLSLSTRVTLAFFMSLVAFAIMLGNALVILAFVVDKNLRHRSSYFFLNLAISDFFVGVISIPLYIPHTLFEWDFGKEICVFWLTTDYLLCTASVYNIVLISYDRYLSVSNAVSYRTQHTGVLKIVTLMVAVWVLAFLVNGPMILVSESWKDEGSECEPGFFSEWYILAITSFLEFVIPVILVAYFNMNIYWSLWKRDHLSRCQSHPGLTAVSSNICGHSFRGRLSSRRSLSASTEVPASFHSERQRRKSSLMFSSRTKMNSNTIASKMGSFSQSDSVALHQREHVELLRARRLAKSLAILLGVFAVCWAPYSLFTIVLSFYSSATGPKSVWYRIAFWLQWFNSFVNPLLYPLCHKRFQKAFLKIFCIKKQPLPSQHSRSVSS
T4 sequence (Q12809 whole entry): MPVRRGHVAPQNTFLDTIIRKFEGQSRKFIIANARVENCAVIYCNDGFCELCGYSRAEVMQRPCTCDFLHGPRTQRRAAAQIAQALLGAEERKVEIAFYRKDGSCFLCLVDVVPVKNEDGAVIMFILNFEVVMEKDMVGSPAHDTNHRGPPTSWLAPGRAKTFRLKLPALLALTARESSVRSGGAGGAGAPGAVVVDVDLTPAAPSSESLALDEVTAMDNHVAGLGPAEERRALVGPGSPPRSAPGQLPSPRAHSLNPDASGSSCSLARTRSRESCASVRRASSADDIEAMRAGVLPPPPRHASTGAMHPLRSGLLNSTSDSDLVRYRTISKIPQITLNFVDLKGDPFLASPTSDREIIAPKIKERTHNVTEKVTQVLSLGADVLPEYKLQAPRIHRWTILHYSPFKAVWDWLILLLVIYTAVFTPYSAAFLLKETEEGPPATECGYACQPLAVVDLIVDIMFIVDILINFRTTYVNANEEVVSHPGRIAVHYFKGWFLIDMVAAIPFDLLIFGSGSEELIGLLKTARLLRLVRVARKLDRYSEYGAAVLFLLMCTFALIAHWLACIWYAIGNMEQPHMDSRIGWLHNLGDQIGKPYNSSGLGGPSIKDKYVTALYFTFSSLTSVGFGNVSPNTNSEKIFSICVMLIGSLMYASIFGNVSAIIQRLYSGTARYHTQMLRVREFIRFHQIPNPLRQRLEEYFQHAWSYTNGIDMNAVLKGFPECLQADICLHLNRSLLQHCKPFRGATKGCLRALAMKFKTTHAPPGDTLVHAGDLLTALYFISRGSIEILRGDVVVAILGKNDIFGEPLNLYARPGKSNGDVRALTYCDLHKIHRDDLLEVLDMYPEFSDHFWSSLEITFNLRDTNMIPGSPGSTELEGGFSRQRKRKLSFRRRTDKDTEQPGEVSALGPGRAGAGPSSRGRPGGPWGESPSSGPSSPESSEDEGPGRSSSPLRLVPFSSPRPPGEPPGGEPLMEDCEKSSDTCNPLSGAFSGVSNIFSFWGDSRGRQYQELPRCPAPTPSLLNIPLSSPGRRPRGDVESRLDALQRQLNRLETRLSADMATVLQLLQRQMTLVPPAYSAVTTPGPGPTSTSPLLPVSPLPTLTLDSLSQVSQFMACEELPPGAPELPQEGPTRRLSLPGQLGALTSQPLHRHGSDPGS
Chain of Cytochrome P450 2D6 (P10635 whole entry): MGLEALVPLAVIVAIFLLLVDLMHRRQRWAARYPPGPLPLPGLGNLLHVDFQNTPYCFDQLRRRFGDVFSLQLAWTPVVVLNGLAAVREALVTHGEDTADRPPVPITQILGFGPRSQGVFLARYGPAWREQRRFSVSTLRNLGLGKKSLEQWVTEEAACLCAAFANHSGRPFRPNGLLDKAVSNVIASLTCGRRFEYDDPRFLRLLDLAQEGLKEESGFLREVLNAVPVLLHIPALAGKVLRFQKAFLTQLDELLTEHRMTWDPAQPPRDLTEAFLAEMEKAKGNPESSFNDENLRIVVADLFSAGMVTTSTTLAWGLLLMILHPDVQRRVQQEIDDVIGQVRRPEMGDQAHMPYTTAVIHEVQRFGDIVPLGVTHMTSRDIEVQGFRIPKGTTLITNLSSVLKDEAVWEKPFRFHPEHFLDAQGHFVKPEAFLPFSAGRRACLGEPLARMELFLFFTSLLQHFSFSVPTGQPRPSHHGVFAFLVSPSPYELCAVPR

`CC(C)c1cc(N2CC[C@@H](N)C2)nc(N)n1` [JNJ-39758979] showed a half-life [1] of 42.5 h, a half-life [2] of 7.8 h and an AUC [3] of 13.4 µM·h. For the same compound, the “inhibition (INH)” value [4] was “Not Active”, the half-life [5] was 2.1 h and the Tmax [6] was 2 h. The half-life [7] was over 2 h, the Kb [8] was 5.01 nM and the half-life [9] was 10.2 h. The clearance [10] was 91.7 mL/min/kg, the AUC [11] was 184 µM·h and the Ki [12] was 5.3 nM. It also gave a Ki [13] of at least 10000 nM, a C0 [14] of 1100 nM and a bioavailability [15] of 36%. It also gave a fraction unbound [16] of 0.81, a half-life [17] of over 2 h and a Ki [18] of 306 nM. For the same compound, the half-life [19] was 20.5 h, the pA2 [20] was 7.5 and the Ki [21] was 12.5 nM. The Vd [22] was 19.9 L/kg, the AUC [23] was 3.27 µM·h and the “inhibition (INH)” value [24] was “Not Active”. For the same compound, the half-life [25] was over 2 h, the inhibition [26] was “Active” and the Kp [27] was 23.2. It also gave a Kb [28] of 12.6 nM, a bioavailability [29] of 75% and a Kp [30] of 22.7. The INH [31] was over 10 µM, the Tmax [32] was 2 h and the half-life [33] was 5.45 h. It also gave a half-life [34] of 11.2 h, a Cmax [35] of 5030 nM and a Papp B→A [36] of 22 ×10⁻⁶ cm/s. For the same compound, the bioavailability [37] was 53%, the Tmax [38] was 8 h and the AUC [39] was 6.7 µM·h. The C0 [40] was 1020 nM.
